The target in series [1] is Cholinesterase (Equus caballus) (UniProt P81908). Put plainly: Inhibition of equine serum BChE at 10 uM using S-butyrylthiocholine chloride as substrate preincubated for 15 mins followed by substrate addition and measured for 45 mins by Ellmans microplate assay. In a few lines:
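BuChE Ellman microplate assay at single 10 µM concentration: 0.1 M sodium phosphate buffer pH 8, sample in DMSO (1% final DMSO), 15 min room-temperature preincubation, then DTNB and S-butyrylthiocholine chloride; absorbance at 412 nm for 45 min, corrected by enzyme-free blanks. Quadruplicate, repeated at least twice; percent inhibition ± SD.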
In general terms: DTNB colorimetry detects thiols as they appear.

Series [2] relates to Brain. Description: Antioxidant activity in brain homogenate (unknown origin) assessed as decrease in TBARS formation by UV-visible spectrophotometric method. It is filed as functional, tissue-based. In short, it runs like this: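 Brain tissue homogenate mixed with test sample at five concentrations, SDS, 20% acetic acid and […], then heated at 95°C for 60 min. After cooling, the chromogen was extracted into butanol:pyridine (15:1) and centrifuged. Absorbance of the organic layer was read at 532 nm against a blank, in duplicate. % inhibition of TBARS = (Abs control − Abs sample)×100/Abs control.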

Series [3] deals with Mus musculus. Description: Reversal of scopolamine-induced memory impairment in Swiss albino mouse assessed as decrease in transfer latency time at 200 mg/kg, po administered for 8 days followed by scopolamine challenge after 60 mins of last dose measured after 45 mins by elevated plus maze test. It is filed as functional, organism-based. In short, it runs like this:
(§1)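 Swiss albino mice (20–25 g, both sexes), dosed p.o. once daily for eight days; scopolamine HBr 0.4 mg/kg i.p. given 1 h after the last dose. Transfer latency on elevated plus maze (open to closed arm, all four legs) recorded 45 min after scopolamine, after five 5-min pre-trials. Step-down latency on Cook's pole apparatus measured 24 h after training. Dunnett post-test.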

Series [4] concerns Mus musculus. Description: Reversal of scopolamine-induced memory deficit in Swiss albino mouse assessed as increase in step down latency time at 200 mg/kg, po administered for 8 days followed by scopolamine challenge by step down inhibitory avoidance test. It is filed as functional, organism-based. In short, it runs like this:
as §1

Series [5] deals with Acetylcholinesterase (Homo sapiens, UniProt P22303). Put plainly: Inhibition of AChE (unknown origin).
Series [6] deals with Acetylcholinesterase (Electrophorus electricus, UniProt O42275). Put plainly: Inhibition of electric eel AChE using acetylthiocholine iodide as substrate preincubated for 15 mins followed by substrate addition and measured for 45 mins by Ellmans microplate assay.
The target in series [7] is Cholinesterase (Equus caballus, UniProt P81908). Put plainly: Inhibition of equine serum BuChE using S-butyrylthiocholine chloride as substrate preincubated for 15 mins followed by substrate addition and measured for 45 mins by Ellmans microplate assay.
For series [8], the system named is Mus musculus. Description: Reversal of scopolamine-induced memory deficit in Swiss albino mouse assessed as increase in step down latency time at 50 mg/kg, po administered for 8 days followed by scopolamine challenge by step down inhibitory avoidance test. It is filed as functional, organism-based. In a few lines:
(§2)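 Done after the EPM session in the same mouse groups: oral test dosing for 8 days, then scopolamine 0.4 mg/kg i.p. Training used Cook's pole apparatus, a wooden platform on a bronze-bar grid, with each mouse placed on the platform and allowed to step down. 24 h later the mouse was lowered onto the platform and step-down latency was timed. Dunnett post-test was applied.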

Series [9] deals with Mus musculus. Description: Reversal of scopolamine-induced memory impairment in Swiss albino mouse assessed as decrease in transfer latency time at 50 mg/kg, po administered for 8 days followed by scopolamine challenge after 60 mins of last dose measured after 45 mins by elevated plus maze test. It is filed as functional, organism-based. In a few lines:
(§3)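 Swiss albino mice (20–25 g, both sexes) were acclimatized 15 days and had five 5-min baseline trials on the elevated plus maze. Oral vehicle, test or piracetam (200 mg/kg) was given for 8 days. Scopolamine 0.4 mg/kg i.p. followed 1 h after the last dose. Training started 45 min later: each mouse was placed at the open-arm end facing away, and transfer latency was timed until all four legs entered a closed arm.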

The subject of series [10] is Mus musculus. Description: Toxicity in Swiss albino mouse assessed as effect on autonomic reflexes at 800 mg/kg, po administered for 14 consecutive days. It is filed as organism-based. Particulars: in vivo. In a few lines: (§4)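 Acute oral toxicity per OECD-423 in Swiss albino mice (20–25 g), 3 male + 3 female per group, acclimatized 15 days; suspension in water with 1% w/v sodium carboxymethylcellulose, given p.o. at 900 then 800 mg/kg. Clinical signs, behaviour (awareness, mood, CNS excitation/depression, autonomic reflexes) and mortality observed at 15 min–72 h and up to 14 days.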

The subject of series [11] is Mus musculus. Put plainly: Toxicity in Swiss albino mouse assessed as mortality at 800 mg/kg, po administered for 14 consecutive days. It is filed as organism-based. Particulars: in vivo. In a few lines:
as §4

Series [12] relates to Mus musculus. Description: Reversal of scopolamine-induced memory deficit in Swiss albino mouse assessed as increase in step down latency time at 50 to 100 mg/kg, po administered for 8 days followed by scopolamine challenge by step down inhibitory avoidance test. It is filed as functional, organism-based. In a few lines: as §2
Series [13] has as its system Mus musculus. Description: Toxicity in Swiss albino mouse assessed as effect on awareness at 800 mg/kg, po administered for 14 consecutive days. It is filed as organism-based. Particulars: in vivo. In a few lines: as §4
The test system of series [14] is Mus musculus. Description: Reversal of scopolamine-induced memory impairment in Swiss albino mouse assessed as decrease in transfer latency time at 50 to 100 mg/kg, po administered for 8 days followed by scopolamine challenge after 60 mins of last dose measured after 45 mins by elevated plus maze test. It is filed as functional, organism-based. In a few lines:
as §3

The subject of series [15] is Mus musculus. Description: Toxicity in Swiss albino mouse assessed as CNS depression at 800 mg/kg, po administered for 14 consecutive days. It is filed as organism-based. The note with it: in vivo. In a few lines: as §4
The subject of series [16] is Mus musculus. Put plainly: Toxicity in Swiss albino mouse assessed as CNS excitation at 800 mg/kg, po administered for 14 consecutive days. It is filed as organism-based. The note with it: in vivo. In a few lines: as §4
Series [17] concerns Mus musculus. Description: Toxicity in Swiss albino mouse assessed as effect on mood at 800 mg/kg, po administered for 14 consecutive days. It is filed as organism-based. Particulars: in vivo. In a few lines:
as §4

Series [18] can be described thus: Toxicity in Swiss albino mouse assessed as mortality at 900 mg/kg, po administered for 14 consecutive days. It is filed as organism-based. The note with it: in vivo. In short, it runs like this: as §4
The test system of series [19] is Mus musculus. Description: Toxicity in Swiss albino mouse assessed as effect on behavior at 800 mg/kg, po administered for 14 consecutive days. It is filed as organism-based. The note with it: in vivo. In short, it runs like this: as §4

Each structure is given as a SMILES string. Active and inactive are the calls of the source. The rule behind the calls is not given here.

Cholinesterase (Equus caballus), sequence (P81908 whole entry): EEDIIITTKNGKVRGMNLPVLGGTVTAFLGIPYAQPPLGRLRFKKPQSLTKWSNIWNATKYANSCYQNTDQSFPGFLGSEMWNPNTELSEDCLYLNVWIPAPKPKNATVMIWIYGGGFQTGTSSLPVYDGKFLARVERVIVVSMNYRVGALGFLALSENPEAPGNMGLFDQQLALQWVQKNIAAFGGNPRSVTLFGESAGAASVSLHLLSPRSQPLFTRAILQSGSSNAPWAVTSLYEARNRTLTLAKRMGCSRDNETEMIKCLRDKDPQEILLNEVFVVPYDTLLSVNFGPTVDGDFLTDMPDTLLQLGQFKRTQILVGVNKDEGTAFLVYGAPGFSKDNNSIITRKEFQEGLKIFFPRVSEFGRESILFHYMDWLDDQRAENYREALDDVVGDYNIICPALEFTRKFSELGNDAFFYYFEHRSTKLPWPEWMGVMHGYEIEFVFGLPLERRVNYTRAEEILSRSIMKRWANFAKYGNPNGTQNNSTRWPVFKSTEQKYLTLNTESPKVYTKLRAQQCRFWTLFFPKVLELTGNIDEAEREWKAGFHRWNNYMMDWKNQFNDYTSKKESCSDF
Acetylcholinesterase (Homo sapiens, UniProt P22303), sequence (P22303 whole entry): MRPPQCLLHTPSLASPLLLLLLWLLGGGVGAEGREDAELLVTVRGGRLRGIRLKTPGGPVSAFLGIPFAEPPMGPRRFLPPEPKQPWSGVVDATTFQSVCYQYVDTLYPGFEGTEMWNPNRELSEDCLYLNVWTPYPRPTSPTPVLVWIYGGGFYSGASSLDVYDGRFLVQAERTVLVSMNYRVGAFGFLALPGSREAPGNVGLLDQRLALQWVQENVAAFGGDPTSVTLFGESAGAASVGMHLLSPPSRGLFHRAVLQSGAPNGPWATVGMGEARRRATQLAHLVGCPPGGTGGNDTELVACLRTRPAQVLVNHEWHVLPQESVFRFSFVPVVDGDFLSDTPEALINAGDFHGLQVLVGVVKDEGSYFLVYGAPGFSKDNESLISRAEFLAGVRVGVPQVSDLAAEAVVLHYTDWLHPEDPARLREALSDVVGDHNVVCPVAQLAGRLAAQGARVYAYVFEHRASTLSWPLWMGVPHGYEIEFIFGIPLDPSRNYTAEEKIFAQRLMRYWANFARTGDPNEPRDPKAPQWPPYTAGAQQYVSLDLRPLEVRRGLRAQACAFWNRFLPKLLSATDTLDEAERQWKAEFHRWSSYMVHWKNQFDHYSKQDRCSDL
Acetylcholinesterase (Electrophorus electricus, UniProt O42275), sequence (O42275 whole entry): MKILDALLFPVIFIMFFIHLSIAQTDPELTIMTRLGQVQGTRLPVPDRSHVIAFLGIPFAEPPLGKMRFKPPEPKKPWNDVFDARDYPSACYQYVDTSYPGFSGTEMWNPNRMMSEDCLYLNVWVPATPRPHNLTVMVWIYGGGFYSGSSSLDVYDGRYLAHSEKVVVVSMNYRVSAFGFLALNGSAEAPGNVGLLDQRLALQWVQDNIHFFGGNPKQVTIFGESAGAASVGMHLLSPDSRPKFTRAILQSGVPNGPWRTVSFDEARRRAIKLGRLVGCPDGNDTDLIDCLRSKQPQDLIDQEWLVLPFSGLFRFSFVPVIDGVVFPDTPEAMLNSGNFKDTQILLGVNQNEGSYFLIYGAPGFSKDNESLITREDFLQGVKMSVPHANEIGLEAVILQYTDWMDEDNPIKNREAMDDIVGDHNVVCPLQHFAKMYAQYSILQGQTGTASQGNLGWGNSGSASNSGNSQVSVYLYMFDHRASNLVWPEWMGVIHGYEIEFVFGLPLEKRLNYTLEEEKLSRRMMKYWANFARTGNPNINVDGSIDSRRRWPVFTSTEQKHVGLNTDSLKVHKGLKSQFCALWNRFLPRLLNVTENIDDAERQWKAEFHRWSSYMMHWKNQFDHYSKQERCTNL
Cholinesterase, sequence (P81908 whole entry): as the sequence (P81908 whole entry) above

In the case of `Oc1ccc(-c2nc(-c3ccccc3)c(-c3ccccc3)[nH]2)cc1`, in series [1], the inhibition result was “inactive”. Besides, the concentration for half-maximal inhibition (IC50) in series [2] turned out to be 62.4 µM.

In series [1], `COc1cccc(-c2nc(-c3ccccc3)c(-c3ccccc3)[nH]2)c1` returned an inhibition of 19.2%. Moreover, the IC50 in series [2] is 86.5 µM.

Turning to `Oc1ccccc1-c1nc(-c2ccccc2)c(-c2ccccc2)[nH]1`, the inhibition in series [1] turned out to be 13.7%. Besides, in series [2], the concentration for half-maximal inhibition (IC50) came to 101 µM.

As for `NC(=O)CN1CCCC1=O`, the result in series [3] and in series [4] was Active.

Consider `COc1ccc(-c2nc(-c3ccccc3)c(-c3ccccc3)[nH]2)cc1OC`, for which the inhibition result in [1] is “inactive”. Also, the IC50 in series [2] came to 94 µM.

`c1ccc(-c2nc[nH]c2-c2ccccc2)cc1` returned an inhibition in series [1] of 13%. Also, the IC50 in series [2] was found to be 93.2 µM.

Take `COc1cc(-c2nc(-c3ccccc3)c(-c3ccccc3)[nH]2)cc(OC)c1O`: the inhibition entry in [1] was “inactive”. In addition, the IC50 in series [2] is 264 µM.

Molecule `CCc1nn(CCCN2CCN(c3cccc(Cl)c3)CC2)c(=O)n1CCOc1ccccc1` [NEFAZODONE] registered an IC50 in series [5] of 1.04 µM.

`Oc1cccc(-c2nc(-c3ccccc3)c(-c3ccccc3)[nH]2)c1`: the half-inhibitory concentration (IC50) was 5.33 µM in [6] (read-out: IC50), 61.8 µM in series [2] and “Not Active” in series [7]. Besides, the inhibition entry in series [1] is “inactive”. Besides, the outcome in series [8] and in [9] was Active.

`CCCCOc1ccc(C(=O)CCN2CCCCC2)cc1` [DYCLONINE]: the IC50 in [5] is 0.181 µM.

In the case of `COc1cc(-c2nc(-c3ccccc3)c(-c3ccccc3)[nH]2)cc(OC)c1OC`, the results for the IC50 entry in series [6], in series [2] and in series [7] (read-out: IC50) were “Not Active”, 61.3 µM and 4.99 µM, respectively. For the same molecule, the Activity result in series [10], in series [11], in series [13], in [15], in [16] and in [17] was “Non-Toxic” in each case. For the same molecule, the Activity entry in series [19] is “Non-Toxic”. Further, the outcome in series [12] and in series [14] was Active. Moreover, the inhibition in series [1] stood at 81.3%. In addition, the mortality at 14 days in series [18] worked out at 50%.

On to `O=C1O[C@H]([C@@H](O)CO)C(O)=C1O` [ASCORBIC ACID], for which the IC50 in series [2] came out at 38.8 µM.

Take `Oc1ccc(-c2nc(-c3ccccc3)c(-c3ccccc3)[nH]2)cc1O`: the inhibition in [1] worked out at 79.5%. Besides, the IC50 in series [2] is 59.4 µM.

With `c1ccc(-c2nc(-c3ccccc3)c(-c3ccccc3)[nH]2)cc1`, in series [1], the inhibition entry was “inactive”. Moreover, the IC50 in series [2] amounted to 106 µM.

As usually defined, the inhibition is the change of the read-out against control, counted positive when it falls. As usually defined, the IC50 is the concentration that inhibits the measured activity by half. A word on the mortality: it is the share of the test organisms that died.

The values are drawn from ChEMBL document CHEMBL4219069, “In silico studies, synthesis and pharmacological evaluation to explore multi-targeted approach for imidazole analogues as potential cholinesterase inhibitors with neuroprotective role for Alzheimer's disease” (Bioorg Med Chem, 2018).
